Assay outcomes as filed in PubChem BioAssay.
Shown are actives, neighbours in structure and some others; about 4% of the full set was active somewhere.
NTR1 ag: NTR1 (human) agonism | activation, % at 20 µM | actives 0.17% (n = 330,000) | NTR1-U2OS beta-arrestin-GFP spot imaging, agonist mode | AID 493036 | P30989;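 active = activation at or above 40% of the spot to cytoplasm intensity ratio, with at least 20 cells analyzed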;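 note: 0% = DMSO without peptide and 100% = 100 nM NTR1 peptide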
CHO parental Ca: counter-screen: ATP calcium response change in parental CHO cells. parental CHO-K1, ATP-induced calcium, Fluo-8 fluorescence. actives 0.63% (n = 330,000). inhibition, % at 5.6 µM;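 active = inhibition above that plate's mean sample inhibition plus 3 SD, cut at about 26% in these data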;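 note: 0% = ATP-challenged DMSO wells and 100% = DMSO wells without ATP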
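test system = CHO parental line | reagent = ATP stimulus | measured by = intracellular calcium via Fluo-8 no-wash fluorescent dye | control set = ATP and no-ATP DMSO wells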
OX1R antag-1: antagonists of human orexin 1 receptor; inhibition, % at 5 µM; actives 0.43% (n = 330,000); CHO/OX1R cells, Fluo-8 calcium fluorescence, orexin A; AID 434989;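 active = inhibition above its plate's threshold, mean inhibition of all tested compounds on the plate plus 3 SD, cut at about 37% in these data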;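 note: 0% = orexin A challenge wells and 100% = SB-334867-A antagonist wells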
TAAR1 agonist: agonists of human TAAR1; CHO RD-HGA16 TAAR1, Fluo-8 calcium fluorescence; vehicle wells 0%, saturating PEA agonist 100%; activation, % at 3 µM; actives 0.99% (n = 360,000);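 active = activation above the mean activation of all test compounds in the run plus 3 SD, cut at about 38% in these data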
Target sequence (Q96RJ0 whole entry, looked up): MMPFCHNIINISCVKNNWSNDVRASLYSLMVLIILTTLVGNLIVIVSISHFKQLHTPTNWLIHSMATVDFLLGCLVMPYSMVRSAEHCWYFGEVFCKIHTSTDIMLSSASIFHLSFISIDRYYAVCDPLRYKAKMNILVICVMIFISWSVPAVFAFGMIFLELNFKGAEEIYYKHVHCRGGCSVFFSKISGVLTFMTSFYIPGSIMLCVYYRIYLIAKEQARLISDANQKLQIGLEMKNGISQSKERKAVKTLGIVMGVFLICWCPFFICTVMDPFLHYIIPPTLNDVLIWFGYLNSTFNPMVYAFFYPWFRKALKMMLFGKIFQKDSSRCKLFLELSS
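Benchmarks: low control DMSO, high control PEA (EC100); System: CHO RD-HGA16 cells carrying human TAAR1 plus Gα16; Detection: Fluo-8 fluorescence, 5 s baseline then 140 s kinetic read; Schedule: 17-24 h plating, Fluo-8 75 min 37 °C, 30 min RT; Read-out basis: % activation from peak over basal fluorescence ratio, DMSO-to-PEA scaled.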
OX1R antag-2: blocks the human orexin 1 receptor; OX1R-expressing cells, FRET antagonist read-out; AID 485270; inhibition, % at 6.6 µM; actives 1.8% (n = 330,000); O43613; in the data active = inhibition mostly above about 38%, no sharp cut-off; inactive = mostly below about 40%;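 note: 0% = agonist challenge alone and 100% = reference antagonist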
TAAR1 antagonist: human TAAR1 antagonism; inhibition, % at 3 µM; Q96RJ0; CHO RD-HGA16 TAAR1, Fluo-8 calcium fluorescence, antagonist; actives 1.5% (n = 360,000);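 active = inhibition above a per-plate cutoff, the mean inhibition of test compounds on that plate plus 3 SD, cut at about 49% in these data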;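 note: 0% = DMSO plus EC80 beta-PEA response and 100% = DMSO alone without agonist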
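Test system: hTAAR1-expressing CHO RD-HGA16 cells, Gα16-coupled; Probe or stimulus: EC80 β-phenethylamine stimulus; Compound dosing: single nominal final test compound concentration of 3 µM; Timing: 140 s kinetic read after compound, 140 s after agonist; Signal: Fluo-8 calcium-sensitive fluorescence; Measure: % inhibition of agonist calcium response; Controls: DMSO and EC80 PEA controls.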
TAAR1 nonsel count: nonselective antagonism, TAAR1 counter-screen. shares compounds with TAAR1 antagonist. counterscreen cell line, calcium fluorescence, antagonist mode. inhibition, % at 3 µM. actives 77% (n = 2,400). AID 651780; in the data active = inhibition above about 22%;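 note: CHO-Ga16 host cells stimulated with ATP at an EC80 level; 0% = agonist EC80 plus vehicle and 100% = vehicle without agonist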
TAAR1 ant conf: confirmation of human TAAR1 antagonists | shares compounds with TAAR1 antagonist | TAAR1-expressing cells, fluorescence antagonist read-out | inhibition, % at 3 µM | actives 40% (n = 2,400) | AID 651785; in the data active = inhibition above about 49%;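 note: CHO-Ga16 host cells challenged with agonist PEA near its EC80; 0% = agonist at EC80 plus vehicle and 100% = vehicle with no agonist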
Ga16 nonsel ag: counter-screen for TAAR1 antagonists: nonselective Ga16 agonists; activation, % at 3 µM; shares compounds with TAAR1 antagonist; Ga16-expressing cells, calcium fluorescence, agonist counterscreen; actives 18% (n = 2,400); AID 651953; in the data active = activation above about 12%;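 note: 0% = vehicle wells and 100% = saturating stimulus response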
TAAR1 ag counter: counter-screen for human TAAR1 antagonists: TAAR1 agonists; activation, % at 3 µM; shares compounds with TAAR1 antagonist; actives 2% (n = 2,400); hTAAR1 cell line, fluorescence activation, agonist mode; in the data active = activation above about 37%;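 note: CHO cells stably expressing TAAR1 with calcium dye readout; 0% = DMSO vehicle and 100% = full agonist response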
The depositor's hits bear a star; x = no result given.

SMILES	NTR1 ag	CHO parental Ca	OX1R antag-1	TAAR1 agonist	OX1R antag-2	TAAR1 antagonist	TAAR1 nonsel count	TAAR1 ant conf	Ga16 nonsel ag	TAAR1 ag counter
Cc1cccc(NC(=O)c2oc3ccc(S(=O)(=O)N4CCOCC4)cc3c2C)c1C	2	-10	-3	18	5	58*	31*	51*	9	9
COC(=O)c1cn(NC(=O)Cc2c(F)cccc2Cl)c(=O)c2ccccc12	-1	-6	-25	5	35	-8	x	x	x	x
Cc1ccc(C)c(N2CCN(C(=O)CCCOc3cc(=O)n(C)c4ccccc34)CC2)c1	21	-14	-19	25	18	54*	39*	56*	13*	16
O=C(Nc1ccc(Cc2ccncc2)cc1)c1ccc(N2CCOCC2)c([N+](=O)[O-])c1	11	-4	-19	30	9	95*	33*	52*	14*	16
O=C(CSc1nc2ccc(NC(=O)CSc3nnnn3Cc3ccccc3)cc2s1)Nc1ccccc1	5	11	6	1	22	28	x	x	x	x
COc1ccc(S(=O)(=O)Cc2ccc(C(=O)N3CCN(c4cccc(C)c4)C(C)C3)o2)cc1 (stereo unspecified)	4	-4	-30	4	13	59*	31*	38	10	9
COc1ccccc1OCCC(=O)NNC(=O)c1ccccc1F	2	-14	-15	1	1	103*	-7	-8	11	8
Cc1oc2cc(O)cc(C)c2c(=O)c1-c1cnn(-c2ccccc2)c1	17	-8	-7	4	58	58*	33*	45	8	4
N#CC(C#N)=C1c2cc(S(N)(=O)=O)ccc2-c2ccc(S(N)(=O)=O)cc21	x	x	x	0	x	2	x	x	x	x
Cc1cc(Cl)ccc1OCCCC(N)=O	-1	4	0	2	14	-22	x	x	x	x
COc1ccc(S(=O)(=O)N2CCC[C@H]2C(=O)NC2=NCCS2)cc1	-1	-7	-5	11	34	2	x	x	x	x
O=C(Nc1nc(-c2ccccc2)c(-c2ccccc2)s1)c1ccc(S(=O)(=O)N2CCCC2)cc1	4	0	2	6	2	107*	0	0	-1	-1
O=C(COC(=O)c1nn(-c2ccccc2C(F)(F)F)cc1O)c1ccc(OC(F)F)cc1	0	16	-2	1	11	-17	x	x	x	x
CC(=O)c1sc(NC(=O)C=C(C)C)nc1C	0	-2	-9	15	17	-2	x	x	x	x
CN1C(=O)[C@H]2[C@@H](/C=C/c3ccccc3)N3C(=O)CN(Cc4ccccn4)C(=O)[C@@]3(Cc3ccccc3)[C@H]2C1=O	-2	-18	-28	0	7	-7	x	x	x	x
Cc1ccc(C)c(N(CC(=O)Nc2ccccc2C(=O)NCc2ccco2)S(=O)(=O)c2ccccc2)c1	1	-11	-8	8	48	79*	35*	58*	6	8
Cc1ccc(S(=O)(=O)n2cnc(C)c2)cc1	-1	-4	10	-1	19	-24	x	x	x	x
CC(=O)N(C)c1ccc(NC(=O)Nc2ccc(C)cc2)cc1	0	-5	-8	26	14	57*	19	44	10	20
O=[N+]([O-])c1cccnc1SCc1c(F)cccc1Cl	2	-7	-31	10	24	52*	16	27	3	9
COc1cccc2sc3ccc(C#CC4(O)CCCCC4)cc3c(=O)c12	8	-23	-27	16	11	60*	22*	31	6	4
C#CCNC(=O)C[C@H]1C[C@@]2(C(=O)OC)C(=C[C@H](C3CCCC3)O[C@@H]2C)N(Cc2ccccc2)C1=O	x	x	x	2	x	-1	x	x	x	x
O=C(Nc1cccc(Cl)c1)c1ccccc1	-5	-10	-17	4	11	0	x	x	x	x
Cc1cc(/C=N/NC(N)=S)c(C)n1-c1ccc(Cl)cc1	-1	-1	-1	5	8	84*	3	83*	16*	18
O=C1c2ccccc2C(Nc2ccc3c(c2)OCCO3)N1Cc1ccc2c(c1)OCO2 (stereo unspecified)	-1	-2	-8	0	18	63*	16	29	7	15
O=C(c1cc(-c2ccncc2)nc2ccccc12)N1CCN(S(=O)(=O)/C=C/c2ccccc2)CC1	5	-26	-14	21	17	70*	29*	45	9	8
SMILES	NTR1 ag	CHO parental Ca	OX1R antag-1	TAAR1 agonist	OX1R antag-2	TAAR1 antagonist	TAAR1 nonsel count	TAAR1 ant conf	Ga16 nonsel ag	TAAR1 ag counter
COc1ccccc1NC(=O)c1oc2ccccc2c1C	x	x	x	3	x	0	x	x	x	x
O=C(NC1CCCCC1)c1cc(-c2ccc(F)cc2)on1	0	-7	-11	0	12	4	x	x	x	x
Nc1c(Cl)ncnc1N/N=C/c1ccnc2ccccc12	-1	-17	-29	2	52	0	x	x	x	x
COc1cc(NC(=O)c2ccccc2OCc2ccccc2)cc(OC)c1OC	11	-14	-14	7	45*	61*	20	47	8	9
COc1ccc(CCNC2=C(Cl)C(=O)N(CCc3ccccc3)C2=O)cc1OC	16	-14	-26	13	23	74*	38*	46	8	4
N#Cc1cccc(NC(=O)c2cc(C3CCCCN3C(=O)CCCc3ccccc3)on2)c1 (stereo unspecified)	x	x	x	10	x	61*	34*	54*	11	14
